The results in this text go back to ChEMBL document CHEMBL1629506, “Design, synthesis and structure-activity relationship study of novel pyrazole-based heterocycles as potential antitumor agents” (Eur J Med Chem, 2010).

Molecules are shown by their SMILES.

The nature of data set [1]: Acute toxicity in mouse after 24 hrs. The format is organism-based. Conditions: in vivo. In outline: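 Adult mice of both sexes, acclimatized 1 week (12 h light/dark, 21–23 °C), fasted 12 h before dosing. 30 mice in 6 groups of 5 each got a single oral gavage dose, at different dose levels, of a fine-powder aqueous suspension. LD50 was determined, with values as group means of five mice.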

Data set [2] relates to OVCAR-3. Put plainly: Growth inhibition of human OVCAR3 cells after 48 hrs by sulforhodamine B assay. The conditions noted are these: OVCAR-3, 48 h. Format: functional. In outline:
(§1)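 Cells were plated at 5000–40,000 cells/well, depending on doubling time, and preincubated 24 h at 37 °C in 5% CO2. Time-zero plates were TCA-fixed at drug addition. Compounds were dissolved in DMSO and tested at five concentrations (10-fold or ½-log dilutions) for 48 h. Cells were fixed with cold TCA, stained with 0.4% sulforhodamine B and read at 515 nm. GI50 was taken as the concentration giving 50% growth.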
Background: Sulforhodamine B stains cellular protein and so reports cell mass.

Data set [3] has as its system OVCAR-5. The data set is described as follows: Growth inhibition of human OVCAR5 cells after 48 hrs by sulforhodamine B assay. Format: functional. Conditions: OVCAR-5, 48 h. In outline:
as §1

The test system of data set [4] is Rattus norvegicus. The data set is described as follows: Antiestrogenic activity in Sprague-Dawley rat assessed as reduction in estradiol induced uterine weight upto 0.06 ug, po after 8 days. Format: functional. On the set-up: scale not given: the % may be the effect or the level left. An outline of the steps:
(§2)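 Immature ovariectomized female Sprague-Dawley rats (~55 g), groups of 12. Estradiol 0.03–0.05 given s.c. daily for 7 days, with test compound or letrozole reference at various doses up to 0.06 per animal, given orally in 0.5% carboxymethylcellulose. Controls received estradiol alone. Uterine weights were taken on day 8 and group means expressed as % reduction versus estradiol-only controls. Potency was taken relative to letrozole.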

Data set [5] has as its system BT-549. The data set is described as follows: Growth inhibition of human BT549 cells after 48 hrs by sulforhodamine B assay. The conditions noted are these: BT-549, 48 h. The format is functional. In outline: as §1
Data set [6] concerns MDA-N. The data set is described as follows: Growth inhibition of human MDA-N cells after 48 hrs by sulforhodamine B assay. The format is functional. An outline of the steps: as §1
Data set [7] has as its system SK-OV-3. The data set is described as follows: Growth inhibition of human SKOV3 cells after 48 hrs by sulforhodamine B assay. Format: functional. Conditions: SK-OV-3, 48 h. In outline: as §1
The test system of data set [8] is MDA-MB-435. Put plainly: Growth inhibition of human MDA-MB-435 cells after 48 hrs by sulforhodamine B assay. The format is functional. Conditions: MDA-MB-435, 48 h. In outline: as §1
Data set [9] concerns T47D. Put plainly: Growth inhibition of human T47D cells after 48 hrs by sulforhodamine B assay. The format is functional. An outline of the steps:
as §1

The test system of data set [10] is OVCAR-8. Put plainly: Growth inhibition of human OVCAR8 cells after 48 hrs by sulforhodamine B assay. Format: functional. The conditions noted are these: OVCAR-8, 48 h. An outline of the steps: as §1
Data set [11] has as its system MCF7. The data set is described as follows: Growth inhibition of human MCF7 cells after 48 hrs by sulforhodamine B assay. The format is functional. The conditions noted are these: MCF7, 48 h. An outline of the steps: as §1
The subject of data set [12] is IGROV-1. Put plainly: Growth inhibition of human IGROV1 cells after 48 hrs by sulforhodamine B assay. Format: functional. The conditions noted are these: IGROV-1, 48 h. In outline:
as §1

The nature of data set [13]: Growth inhibition of human Hs 578T cells after 48 hrs by sulforhodamine B assay. Format: functional. In outline: as §1
The test system of data set [14] is OVCAR-4. The data set is described as follows: Growth inhibition of human OVCAR4 cells after 48 hrs by sulforhodamine B assay. The format is functional. Conditions: OVCAR-4, 48 h. In outline: as §1
Data set [15] concerns NCI/ADR-RES. The data set is described as follows: Growth inhibition of human NCI/ADR-RES cells after 48 hrs by sulforhodamine B assay. The format is functional. In outline:
as §1

Data set [16] deals with Rattus norvegicus. Put plainly: Antiestrogenic activity in Sprague-Dawley rat assessed as reduction in estradiol induced uterine weight 0.06 ug, po after 8 days relative to letrozole. The format is functional. In outline: as §2
Data set [17] has as its system MDA-MB-231. The data set is described as follows: Growth inhibition of human MDA-MB-231cells after 48 hrs by sulforhodamine B assay. Format: functional. The conditions noted are these: MDA-MB-231, 48 h. An outline of the steps: as §1

In general, LD50 refers to the dose at which mortality reaches 50%. As a reminder, the GI50 is the concentration at which growth is held to half of that of the control. Regarding `Cc1ccc(-n2cc(C(=O)c3nn(-c4ccccc4)c(-c4ccccc4)c3C#N)c(C(=O)c3nn(-c4ccccc4)c(-c4ccccc4)c3C#N)n2)cc1`, in [1], the 50% lethal dose (LD50) at 24 h came to 211 mg/kg. Further, the GI50 in data set [2] was 99.8 µM; in data set [3], 36.8 µM; in data set [5], 2.47 µM; in data set [6], 26.8 µM; in [7], 38.8 µM; in [8], over 100 µM. Further, the GI50 in [9] came out at 25.7 µM; in [10], 20.3 µM; in data set [11], 0.061 µM; in data set [12], 0.022 µM; in data set [13], 37.4 µM; in data set [14], 30.4 µM. Further, the 50% growth inhibitory concentration (GI50) in data set [15] and in data set [17] was over 100 µM each time. In [4], the Activity is recorded as 32.43%. Moreover, in data set [16], the potency ratio vs letrozole was 1.49.

Consider `N#Cc1c(-c2nnc(O)c3nn(-c4ccc(Cl)cc4)cc23)nn(-c2ccccc2)c1-c1ccccc1`, for which, in [1], the LD50 at 24 h came to 322 mg/kg. Besides, the GI50 in data set [2] is 33.4 µM; in data set [3], 32.8 µM; in data set [5] it was over 100 µM; in [6] it was over 100 µM; in data set [7] it was 30.8 µM; in data set [8], over 100 µM. For the same compound, the GI50 in data set [9] is over 100 µM; in data set [10] it was 3.23 µM; in data set [11], over 100 µM; in data set [12] it was 91.3 µM; in data set [13], over 100 µM; in data set [14], 4.38 µM. The GI50 in data set [15] and in data set [17] was over 100 µM in each case. In addition, the Activity in data set [4] was determined as 23.76%. In addition, the potency ratio vs letrozole in data set [16] is 1.09.

With `CCOC(=O)c1nn(-c2ccc(C)cc2)cc1C(=O)c1nn(-c2ccccc2)c(-c2ccccc2)c1C#N`, in data set [1], the LD50 at 24 h was 274 mg/kg. The GI50 is 91.8 µM in data set [2]; over 100 µM in data set [3]; over 100 µM in data set [5]; over 100 µM in data set [6]; over 100 µM in data set [7]; over 100 µM in data set [8]. For the same compound, the GI50 in [9] is over 100 µM; in data set [10], 9.18 µM; in data set [11] it was over 100 µM; in [12], 94.8 µM; in data set [13] it was over 100 µM; in [14], 5.46 µM. Also, the GI50 in [15] and in data set [17] was over 100 µM throughout. For the same compound, in data set [4], the Activity turned out to be 42.83%. Besides, the potency ratio vs letrozole in [16] worked out at 1.96.

Turning to `N#Cc1c(C(=O)c2cn(-c3ccccc3)nc2-c2ccccc2)nn(-c2ccccc2)c1-c1ccccc1`, the LD50 at 24 h in data set [1] was determined as 122 mg/kg. Further, the GI50 in data set [2] was 4.94 µM; in data set [3], 6.23 µM; in [5], 1.12 µM; in [6], 3.36 µM; in data set [7], over 100 µM; in [8], 61 µM. In addition, the 50% growth inhibitory concentration (GI50) in data set [9] is 28 µM; in data set [10], 9.83 µM; in [11], 33.3 µM; in data set [12] it was over 100 µM; in [13] it was over 100 µM; in data set [14] it was 5.49 µM. In addition, the GI50 is 98 µM in data set [15] and 49.8 µM in data set [17]. In addition, the Activity in data set [4] is 23.54%. The potency ratio vs letrozole in data set [16] turned out to be 1.08.

For `N#Cc1c(-c2nnc(O)c3nn(-c4ccccc4)cc23)nn(-c2ccccc2)c1-c1ccccc1`, the LD50 at 24 h in data set [1] was found to be 114 mg/kg. The GI50 in data set [2] is over 100 µM; in data set [3], 61.8 µM; in data set [5], 44.8 µM; in data set [6], 13.8 µM; in data set [7], 36.8 µM; in data set [8], 21.8 µM. In addition, the concentration for 50% growth inhibition (GI50) in data set [9] was 2.95 µM; in [10], 61.5 µM; in data set [11], over 100 µM; in data set [12], 92.2 µM; in [13], 46.8 µM; in [14], 26.4 µM. Moreover, the GI50 in [15] was 2.76 µM; in [17], 6.21 µM. In data set [4], the Activity amounted to 32.86%. For the same compound, the potency ratio vs letrozole in data set [16] was 1.51.

`N#Cc1ccc(C(c2ccc(C#N)cc2)n2cncn2)cc1` [LETROZOLE] yielded a 50% lethal dose (LD50) at 24 h in data set [1] of 253 mg/kg. The GI50 in data set [2] was 5.87 µM; in [3], 1.62 µM; in data set [5] it was 0.89 µM; in data set [6], 1.61 µM; in data set [7], 1.09 µM; in [8] it was 0.067 µM. Besides, the GI50 came to 0.44 µM in data set [9]; 4.5 µM in data set [10]; 0.7 µM in data set [11]; 0.095 µM in data set [12]; 2.17 µM in data set [13]; 0.88 µM in data set [14]. Further, the GI50 amounted to 1.16 µM in data set [15] and 0.15 µM in data set [17]. Besides, the Activity in data set [4] amounted to 21.65%. Moreover, the potency ratio vs letrozole in [16] is 1.

`Cc1nnc(-c2nn(-c3ccccc3)c(-c3ccccc3)c2C#N)c2cn(-c3ccccc3)nc12` registered a median lethal dose (LD50) at 24 h in data set [1] of 32.5 mg/kg. Also, the GI50 in [2] is 96.8 µM; in [3], over 100 µM; in [5] it was 96.8 µM; in data set [6], 38.4 µM; in [7] it was 36.8 µM; in [8], over 100 µM. Also, the GI50 in data set [9] is 9.14 µM; in data set [10], over 100 µM; in data set [11] it was 8.46 µM; in data set [12], 92 µM; in data set [13], 1.39 µM; in [14], 56.4 µM. In addition, the GI50 in data set [15] and in data set [17] was over 100 µM each time. For the same compound, the Activity in data set [4] is 23.97%. Moreover, in data set [16], the potency ratio vs letrozole was 1.1.
